Test results: ChEMBL document CHEMBL3525913, “Metabolism-dependent inhibition of CYP3A4 by lapatinib: evidence for formation of a metabolic intermediate complex with a nitroso/oxime metabolite formed via a nitrone intermediate” (Drug Metab Dispos, 2013)

Columns and labels:
Liver microsome = assay: Drug level in human liver microsomes treated with lapatinib at 50 uM by LC/MS/MS analysis; assay type: ADME
Summary of the method: (§1)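 Lapatinib 50 μM (added in DMSO) incubated 30 min at 37°C in 100 mM potassium phosphate pH 7.4 with HLM 1 mg/mL or recombinant CYP3A4+b5 / CYP3A5+b5 100 pmol/mL. Reaction started with NADPH 1 mM. Protein re-isolated by ultracentrifugation (100,000 x g, 4°C, 60 min), washed (KCl/EDTA), resuspended in phosphate buffer, ±2 mM ferricyanide 10 min 37°C, quenched with acetonitrile, then high-resolution LC/MS profiling.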

Cytochrome P450 3A4 = Cytochrome P450 3A4 (Homo sapiens, UniProt P08684); assay: Activity of recombinant CYP3A4 (unknown origin) assessed as compound formation treated with lapatinib at 50 uM by LC/MS/MS analysis; assay type: ADME; conditions: recombinant enzyme; summary of the method: as §1
[1] = Retention time of the compound by LC/MS/MS analysis relative to lapatinib; assay type: physicochemical
Summary of the method: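 Phenyl UPLC column (1.7 μm, 2.1 x 100 mm), 0.1% formic acid in water/acetonitrile, 0.4 mL/min. Gradient: 10% organic for 1 min, to 90% over 13 min, held 0.5 min. Detection by accurate-mass MS. Retention times expressed relative to lapatinib.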

Cytochrome P450 3A5 = Cytochrome P450 3A5 (Homo sapiens, UniProt P20815); assay: Activity of recombinant CYP3A5 (unknown origin) assessed as compound formation treated with lapatinib at 50 uM by LC/MS/MS analysis; assay type: ADME; conditions: recombinant enzyme; summary of the method: as §1
Chain of Cytochrome P450 3A5 (P20815 whole entry): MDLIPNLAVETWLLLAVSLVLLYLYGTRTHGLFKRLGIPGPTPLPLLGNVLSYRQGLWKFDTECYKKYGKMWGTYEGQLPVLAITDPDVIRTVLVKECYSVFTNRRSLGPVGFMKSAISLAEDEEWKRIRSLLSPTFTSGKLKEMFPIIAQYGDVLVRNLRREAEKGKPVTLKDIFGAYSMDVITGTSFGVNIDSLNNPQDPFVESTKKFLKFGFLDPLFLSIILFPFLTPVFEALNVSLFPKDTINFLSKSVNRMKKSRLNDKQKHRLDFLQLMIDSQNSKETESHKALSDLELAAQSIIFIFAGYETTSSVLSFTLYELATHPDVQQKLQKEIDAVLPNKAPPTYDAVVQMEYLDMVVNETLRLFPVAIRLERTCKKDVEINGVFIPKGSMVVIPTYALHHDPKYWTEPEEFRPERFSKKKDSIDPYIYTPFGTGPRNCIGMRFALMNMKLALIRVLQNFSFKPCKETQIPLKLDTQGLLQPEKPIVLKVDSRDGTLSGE

Chain of Cytochrome P450 3A4 (P08684 whole entry): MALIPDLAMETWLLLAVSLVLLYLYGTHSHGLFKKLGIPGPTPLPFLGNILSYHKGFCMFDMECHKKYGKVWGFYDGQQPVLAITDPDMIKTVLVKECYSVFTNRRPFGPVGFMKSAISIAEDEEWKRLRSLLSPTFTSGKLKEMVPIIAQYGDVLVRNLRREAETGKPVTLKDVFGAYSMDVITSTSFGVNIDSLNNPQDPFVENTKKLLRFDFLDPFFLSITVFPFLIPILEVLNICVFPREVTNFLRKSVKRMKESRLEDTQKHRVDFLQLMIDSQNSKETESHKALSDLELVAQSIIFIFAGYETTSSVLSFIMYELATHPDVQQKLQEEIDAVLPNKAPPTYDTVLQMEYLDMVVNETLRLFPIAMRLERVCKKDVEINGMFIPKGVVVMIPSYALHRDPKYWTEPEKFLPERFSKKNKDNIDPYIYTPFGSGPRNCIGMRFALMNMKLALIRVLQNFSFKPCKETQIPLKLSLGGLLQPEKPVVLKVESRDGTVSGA

Structure (SMILES) | Drug metabolism (Liver microsome) | Drug metabolism (Cytochrome P450 3A4) | Ratio [1] | Drug metabolism (Cytochrome P450 3A5)
CS(=O)(=O)CCN(O)Cc1ccc(-c2ccc3ncnc(Nc4ccc(OCc5cccc(F)c5)c(Cl)c4)c3c2)o1 | metabolite_detected | metabolite_detected | 1.14 | metabolite_detected
NCc1ccc(-c2ccc3ncnc(Nc4ccc(OCc5cccc(F)c5)c(Cl)c4)c3c2)o1 | metabolite_detected | metabolite_detected | 0.97 | metabolite_detected
